The record followed here is ChEMBL document CHEMBL1127561, “Novel spirosuccinimide aldose reductase inhibitors derived from isoquinoline-1,3-diones: 2-[(4-bromo-2-fluorophenyl)methyl]-6- fluorospiro[isoquinoline-4(1H),3'-pyrrolidine]-1,2',3,5'(2H)-tetrone and congeners. 1” (J Med Chem, 1994).

Activity calls are given as the source filed them.

The target in data set [1] is T1, Aldo-keto reductase family 1 member B1 (Bos taurus, UniProt P16116). The data set is described as follows: In vitro inhibition of aldose reductase activity in a partially purified bovine lens preparation.
Data set [2] deals with Rattus norvegicus. Kind of data set: Percentage Inhibition of galactitol accumulation in the sciatic nerve of rats fed with the dose of 0.5 mg/kg/day. The class given is functional. In outline: (§1)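 Male Sprague-Dawley rats (70-90 g), six per group, fed 20% galactose chow with compound in the diet for 4 days; glucose-fed controls. After a 3-h fast, lens or sciatic nerve galactitol was measured as nmol/mg wet weight. Percent inhibition vs galactose-fed controls, mean ± SEM; ANOVA with Dunnett's test.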

The target in data set [3] is Aldo-keto reductase family 1 member B1 (Bos taurus) (UniProt P16116). The data set is described as follows: Inhibition of aldose reductase activity in a partially purified bovine lens preparation at 4*10e-8 M. In outline: (§2)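 Partially purified bovine lens aldose reductase (ammonium sulfate fractionation). NADPH oxidation read at 340 nm, 37 °C, in 30 mM sodium phosphate pH 6.2, 0.2 M LiSO4, […], 1% DMSO. Enzyme was preincubated with inhibitor for 5 min, then the reaction was started with 5 mM DL-glyceraldehyde. Duplicates; IC50 from linear regression of log concentration vs percent inhibition.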

Data set [4] has the same target. The data set is described as follows: Inhibition of aldose reductase activity in a partially purified bovine lens preparation at 10e-7 M. In short, it runs like this: as §2
Data set [5] deals with Rattus norvegicus. Kind of data set: Percentage Inhibition of galactitol accumulation in the sciatic nerve of rats fed with the dose of 1.0 mg/kg/day. The data set is classed as functional. In outline:
as §1

Data set [6] in a line: Log P value by using Octanol / pH 7.4 buffer. The class given is physicochemical. In short, it runs like this:
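Partition measured between octanol and pH 7.4 buffer.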

Data set [7] deals with T1, Aldo-keto reductase family 1 member B1. Kind of data set: In vitro inhibition of aldose reductase activity in a partially purified bovine lens preparation at 4*10e-8 M; NS=Not significant. In outline: as §2
Data set [8] has the same target. The data set is described as follows: Compound was evaluated In vitro for inhibition of aldose reductase activity in a partially purified bovine lens preparation at 10e-7 M; NS=Not significant. In short, it runs like this:
as §2

The species named for data set [9] is Rattus norvegicus. Kind of data set: Percentage Inhibition of galactitol accumulation in the sciatic nerve of rats.
Data set [10] in a line: Half-life In vitro. The data set is classed as ADME.
Data set [11] deals with Rattus norvegicus. Kind of data set: Percentage Inhibition of galactitol accumulation in the sciatic nerve of rats fed with the dose of 0.6 mg/kg/day. The class given is functional. In outline: as §1
For data set [12], the system named is Rattus norvegicus. Kind of data set: Percentage Inhibition of galactitol accumulation in the lens of rats fed with the dose of 0.6 mg/kg/day; NS=no significant. The class given is functional, organism-based. To be noted: Lens of camera-type eye. In outline: as §1

The term IC50 denotes the concentration that gives 50% inhibition. For orientation: inhibition in vivo means the change of the read-out against control, counted positive when it falls. The inhibition is the change of the read-out against control, counted positive when it falls. One may read the logD as the decadic logarithm of the distribution of all forms, ionised or not, between an organic phase and buffer at a given pH. In general, ED50 refers to the midpoint of the dose-response relation. Read a low ED50 as greater potency. The term half-life denotes the time needed for the level to fall by half in the phase considered.

In turn, `O=C1CC2(C(=O)N1)C(=O)N(Cc1cccc(C(F)(F)F)c1)C(=O)c1ccccc12` (stereo not drawn) had an IC50 in [1] of 17 nM. In other words, the double-digit nanomolar range.

In [1], `O=C1CC2(C(=O)N1)C(=O)N(Cc1ccc(Br)cc1F)C(=O)c1cccc(F)c12` (stereo not drawn) displayed an IC50 of 21 nM. This molecule also returned an inhibition in vivo at 0.5 mg/kg/day in data set [2] of 52%.

In the case of `COc1ccc2c(c1)C1(CC(=O)NC1=O)C(=O)N(C)C2=O` (stereo not drawn), the inhibition in data set [3] amounted to 30%; in [4], 63%.

For `COc1cc2c(cc1Br)C1(CC(=O)NC1=O)C(=O)N(Cc1ccc(Br)cc1F)C2=O` (stereo not drawn), in [1], the midpoint of inhibition, the IC50, lay at 28 nM. The molecule further had an inhibition in vivo at 0.5 mg/kg/day in [2] of 55%.

In [1], `COc1ccc2c(c1F)C1(CC(=O)NC1=O)C(=O)N(Cc1ccc(Br)cc1F)C2=O` (stereo not drawn) had an IC50 of 30 nM. In data set [2], this molecule yielded an inhibition in vivo at 0.5 mg/kg/day of 43%.

In turn, `CN1C(=O)c2ccc(Br)cc2C2(CC(=O)NC2=O)C1=O` (stereo not drawn) gave an inhibition in vivo at 1 mg/kg/day in data set [5] of 54%. Besides, the inhibition in data set [3] came out at 43%; in [4] it was 85%. For the same molecule, the logD in data set [6] turned out to be 0.8.

Turning to `CCN1C(=O)c2ccccc2C2(CC(=O)NC2=O)C1=O` (stereo not drawn), the inhibition in [3] stood at 17%; in data set [4], 27%.

As to `CON1C(=O)c2ccccc2C2(CC(=O)NC2=O)C1=O` (stereo not drawn), the IC50 result in data set [7] and in data set [8] was “Not Active” throughout.

In the case of `Cc1cccc(CN2C(=O)c3ccccc3C3(CC(=O)NC3=O)C2=O)c1` (stereo not drawn), the 50% inhibitory concentration (IC50) in [1] was determined as 25 nM.

As for `CN1C(=O)c2cc(Cl)ccc2C2(CC(=O)NC2=O)C1=O` (stereo not drawn), the inhibition in [3] is 34%; in [4], 61%.

For `CCCCN1C(=O)c2ccccc2C2(CC(=O)NC2=O)C1=O` (stereo not drawn), the inhibition in [3] came out at 19%; in data set [4] it was 17%.

In the case of `Cc1ccc2c(c1)C1(CC(=O)NC1=O)C(=O)N(C)C2=O` (stereo not drawn), the inhibition worked out at 35% in [3] and 65% in data set [4].

In turn, `COc1cc2c(cc1Br)C(=O)N(C)C(=O)C21CC(=O)NC1=O` (stereo not drawn) showed an inhibition in data set [4] of 17%.

On to `CN1C(=O)c2ccc(F)cc2C2(CC(=O)NC2=O)C1=O` (stereo not drawn), for which the inhibition in [3] amounted to 36%; in data set [4] it was 74%.

As for `CN1C(=O)c2cccc(Cl)c2C2(CC(=O)NC2=O)C1=O` (stereo not drawn), the inhibition in [3] stood at 11%; in [4], 24%.

For the molecule `O=C1CC2(C(=O)N1)C(=O)N(Cc1nc3cc(C(F)(F)F)ccc3s1)C(=O)c1ccc(F)cc12` (stereo not drawn), in data set [1], the half-inhibitory concentration (IC50) stood at 26 nM. In [5], this molecule had an inhibition in vivo at 1 mg/kg/day of 53%. The molecule also gave a logD in data set [6] of 3.16.

The molecule `O=C1C[C@]2(C(=O)N1)C(=O)N(Cc1ccc(Br)cc1F)C(=O)c1ccc(F)cc12` had a half-inhibitory concentration (IC50) in [1] of 32 nM. In data set [9], this molecule registered an ED50 of 0.15 mg/kg. In data set [10], this molecule gave a half-life of 30 min.

In turn, `O=C1CC2(C(=O)N1)C(=O)N(Cc1ccc(Br)cc1F)C(=O)c1cc(Cl)ccc12` (stereo not drawn) had an IC50 in data set [1] of 33 nM. Also, the inhibition in vivo at 0.6 mg/kg/day in data set [11] was found to be 63%. Besides, the logD in data set [6] was 3.51. The inhibition entry in [12] is “inactive”.

With `COc1ccc2c(c1)C(=O)N(C)C(=O)C21CC(=O)NC1=O` (stereo not drawn), the inhibition turned out to be 41% in data set [3] and 55% in [4].

For the molecule `O=C1CC2(C(=O)N1)C(=O)N(Cc1ccc(Br)cc1F)C(=O)c1ccc(Cl)cc12` (stereo not drawn), in data set [1], the IC50 amounted to 30 nM. In data set [11], this molecule returned an inhibition in vivo at 0.6 mg/kg/day of 29%.
